Measurements published in ChEMBL document CHEMBL2346524, “Protein kinase inhibitor design by targeting the Asp-Phe-Gly (DFG) motif: the role of the DFG motif in the design of epidermal growth factor receptor inhibitors” (J Med Chem, 2013).

What was measured:
[1] = biological target: T1, Epidermal growth factor receptor (Homo sapiens, UniProt P00533); experiment: Inhibition of human wild type GST-tagged EGFR kinase domain expressed in Sf9 cells by luminescence assay; assay type: cell-based
[2] = biological target: Epidermal growth factor receptor (Homo sapiens, UniProt P00533, L858R); experiment: Inhibition of human GST-tagged EGFR L834R mutant expressed in Sf9 cells by luminescence assay; assay type: cell-based
[3] = system: Epidermal growth factor receptor (Homo sapiens), P00533 [L834R]; experiment: Inhibition of EGFR L834R mutant (unknown origin) at 1 uM relative to control; assay type: protein assay
Summary of the method: (§1)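 Single-concentration profiling at 1 μM across a 317-kinase panel that includes wild-type and mutant EGFR and HER2. Activity of each kinase is given as percent inhibition relative to control.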

[4] = system: Epidermal growth factor receptor (Homo sapiens), P00533 [L858R]; experiment: Ratio of gefitinib IC50 to compound IC50 for human GST-tagged EGFR L834R mutant
[5] = biological target: T1, Epidermal growth factor receptor; experiment: Ratio of gefitinib IC50 to compound IC50 for human wild type GST-tagged EGFR kinase domain
[6] = biological target: Cyclin-dependent kinase 2 (Homo sapiens) (UniProt P24941); experiment: Inhibition of CDK2 (unknown origin) at 1 uM relative to control; summary of the method: as §1
[7] = system: Epidermal growth factor receptor (Homo sapiens), P04626+P00533+Q15303+P21860 [UNDEFINED MUTATION]; experiment: Inhibition of EGFR T766M mutant (unknown origin) at 1 uM relative to control; assay type: protein assay; summary of the method: as §1
[8] = system: Epidermal growth factor receptor (Homo sapiens), P04626+P00533+Q15303+P21860 [UNDEFINED MUTATION]; experiment: Inhibition of EGFR T766M/L834R mutant (unknown origin) at 1 uM relative to control; assay type: protein assay; summary of the method: as §1
[9] = biological target: Epidermal growth factor receptor (Homo sapiens) (UniProt P04626+P00533+Q15303+P21860); experiment: Inhibition of EGFR L837Q mutant (unknown origin) at 1 uM relative to control; assay type: protein assay; summary of the method: as §1
[10] = biological target: T1, Epidermal growth factor receptor; experiment: Inhibition of wild type EGFR (unknown origin) at 1 uM relative to control; summary of the method: as §1
Homo sapiens [11] = species on record: Homo sapiens; experiment: Toxicity in human assessed as occurrence of diarrhea; assay type: organism-based; conditions: in vivo
Homo sapiens [12] = species on record: Homo sapiens; experiment: Toxicity in human assessed as occurrence of rash; assay type: organism-based; conditions: in vivo

SMILES | IC50 [1] [nM] | IC50 [2] [nM] | other results
CC(C)CCCC(=O)Nc1cccc(-c2c(-c3ccccc3)oc3ncnc(N[C@H](CO)c4ccccc4)c23)c1 | > 25000 | > 25000 | –
COC(=O)[C@@H](Nc1ncnc2oc(-c3ccccc3)c(-c3ccccc3)c12)c1ccccc1 | 7890 | 1450 | –
CN(C)CCC(=O)Nc1cccc(-c2c(-c3ccccc3)oc3ncnc(N[C@H](CO)c4ccccc4)c23)c1 | 8 | 2 | inhibition [3]: 100%; Ratio IC50 [4]: 7; Ratio IC50 [5]: 4; inhibition [6]: -4%; inhibition [7]: 50%; inhibition [8]: 80%; inhibition [9]: 106%; inhibition [10]: 99%
CN(C)C/C=C/C(=O)Nc1cc2c(Nc3ccc(F)c(Cl)c3)ncnc2cc1O[C@@H]1CCOC1 | – | – | Activity (Homo sapiens [11]): 95%; Activity (Homo sapiens [12]): 62%
CC[C@@H](Nc1ncnc2oc(-c3ccccc3)c(-c3ccccc3)c12)c1ccccc1 | > 10000 | > 10000 | –
Nc1cccc(-c2c(-c3ccccc3)oc3ncnc(N[C@H](CO)c4ccccc4)c23)c1 | 203 | 22 | –
CN(C)CCCC(=O)Nc1cccc(-c2c(-c3ccccc3)oc3ncnc(N[C@H](CO)c4ccccc4)c23)c1 | 29 | 34 | –
OC[C@@H](Nc1ncnc2oc(-c3ccccc3)c(-c3ccco3)c12)c1ccccc1 | 434 | 73 | –
OC[C@@H](Nc1ncnc2oc(-c3ccccc3)c(-c3ccccc3)c12)c1ccccc1 | 393 | 52 | –
CN(C)CCCCC(=O)Nc1cccc(-c2c(-c3ccccc3)oc3ncnc(N[C@H](CO)c4ccccc4)c23)c1 | 34 | 4 | –
O=[N+]([O-])c1cccc(-c2c(-c3ccccc3)oc3ncnc(N[C@H](CO)c4ccccc4)c23)c1 | 820 | 49 | –
C[C@@H](Nc1ncnc2oc(-c3ccccc3)c(-c3ccccc3)c12)c1ccccc1 | 2990 | 339 | –
CC(=O)Nc1ccc(-c2c(-c3ccccc3)oc3ncnc(N[C@H](CO)c4ccccc4)c23)cc1 | 179 | 23 | –
CC(=O)Nc1cccc(-c2c(-c3ccccc3)oc3ncnc(N[C@H](CO)c4ccccc4)c23)c1 | 218 | 29 | –
CN(C)CC(=O)Nc1cccc(-c2c(-c3ccccc3)oc3ncnc(N[C@H](CO)c4ccccc4)c23)c1 | 48 | 4 | –
CN(C)CCCCCC(=O)Nc1cccc(-c2c(-c3ccccc3)oc3ncnc(N[C@H](CO)c4ccccc4)c23)c1 | 4330 | 486 | –
OC[C@@H](Nc1ncnc2oc(-c3ccccc3)c(-c3ccoc3)c12)c1ccccc1 | 352 | 44 | –
OC[C@@H](Nc1ncnc2oc(-c3ccccc3)c(Cl)c12)c1ccccc1 | 589 | 168 | –
